Results published in ChEMBL document CHEMBL2384966, “Probes for narcotic receptor mediated phenomena. 47. Novel C4a- and N-substituted-1,2,3,4,4a,9a-hexahydrobenzofuro[2,3-c]pyridin-6-ols” (Bioorg Med Chem, 2013).
Calls of active or inactive are those of the source. The calls are words filed in the database; no cut-off is given here.

What was measured:
Mu-type opioid receptor [1] = target: T1, Mu-type opioid receptor (Homo sapiens, UniProt P35372); assay: Binding affinity to mu opioid receptor (unknown origin)
[2] = target: T2, Delta-type opioid receptor (Homo sapiens, UniProt P41143); assay: Binding affinity to delta opioid receptor (unknown origin)
[3] = target: T3, Kappa-type opioid receptor (Homo sapiens, UniProt P41145); assay: Binding affinity to kappa opioid receptor (unknown origin)
[4] = target: T2, Delta-type opioid receptor; assay: Displacement of [3H]DADLE from human recombinant delta opioid receptor expressed in CHO cell membranes after 2 hrs by liquid scintillation counting analysis
How it was run: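 Human DOR stably expressed in CHO cells; washed membranes (~30 µg protein/tube) incubated with ~2 nM [3H]DADLE and 10 drug concentrations in 50 mM Tris-HCl pH 7.4 with protease inhibitors, 2 h at 25 °C. Levallorphan defined nonspecific binding.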

Mu-type opioid receptor [5] = target: T1, Mu-type opioid receptor; assay: biochemical; assay type: cell-based, CHO
[6] = target: T3, Kappa-type opioid receptor; assay: Displacement of [3H]U69,593 from human recombinant kappa opioid receptor expressed in CHO cell membranes after 2 hrs by liquid scintillation counting analysis; assay type: cell-based
Homo sapiens [7] = species on record: Homo sapiens; assay: Selectivity ratio of Ki for human recombinant kappa opioid receptor to Ki for human recombinant mu opioid receptor
Homo sapiens [8] = species on record: Homo sapiens; assay: Selectivity ratio of Ki for human recombinant kappa opioid receptor to Ki for human recombinant delta opioid receptor
Homo sapiens [9] = species on record: Homo sapiens; assay: Selectivity ratio of Ki for human recombinant mu opioid receptor to Ki for human recombinant delta opioid receptor
[10] = target: T2, Delta-type opioid receptor; assay: Antagonist activity at human recombinant delta opioid receptor expressed in mouse/rat NG108-15 cell membranes assessed as inhibition of SNC80-induced [35S]GTPgammaS binding by liquid scintillation counting analysis; assay type: functional
[11] = target: T2, Delta-type opioid receptor; assay: Partial agonist activity at human recombinant delta opioid receptor expressed in mouse/rat NG108-15 cell membranes assessed as stimulation of [35S]GTPgammaS binding after 3 hrs by liquid scintillation counting analysis; assay type: functional
How it was run: (§1)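 DOR function measured in NG108-15 neuroblastoma-glioma membranes. Incubated with drug, GDP and 50 pM final [35S]GTPγS in 50 mM Tris-HCl pH 7.4, 100 mM NaCl, 10 mM MgCl2, 1 mM EDTA, 1 mM DTT, 0.1% BSA, 3 h at 25 °C. Unlabelled GTPγS defined nonspecific binding. Bound label collected on GF/B filters and scintillation counted; ED50 and Emax reported.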

[12] = target: T2, Delta-type opioid receptor; assay: Partial agonist activity at human recombinant delta opioid receptor expressed in mouse/rat NG108-15 cell membranes assessed as stimulation of [35S]GTPgammaS binding after 3 hrs by liquid scintillation counting analysis relative to SNC80; assay type: functional; how it was run: as §1

T1 sequence (P35372 whole entry): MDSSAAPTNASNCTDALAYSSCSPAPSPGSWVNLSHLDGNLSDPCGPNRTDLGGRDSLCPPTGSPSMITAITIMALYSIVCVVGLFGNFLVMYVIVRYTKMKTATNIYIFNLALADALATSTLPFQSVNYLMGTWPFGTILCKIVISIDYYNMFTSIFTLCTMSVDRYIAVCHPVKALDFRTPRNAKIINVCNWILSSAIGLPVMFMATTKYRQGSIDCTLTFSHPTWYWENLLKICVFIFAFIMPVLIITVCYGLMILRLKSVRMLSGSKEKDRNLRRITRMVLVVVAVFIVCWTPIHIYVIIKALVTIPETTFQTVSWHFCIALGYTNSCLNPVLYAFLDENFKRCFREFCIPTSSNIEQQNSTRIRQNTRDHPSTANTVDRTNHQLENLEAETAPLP
T3 sequence (P41145 whole entry): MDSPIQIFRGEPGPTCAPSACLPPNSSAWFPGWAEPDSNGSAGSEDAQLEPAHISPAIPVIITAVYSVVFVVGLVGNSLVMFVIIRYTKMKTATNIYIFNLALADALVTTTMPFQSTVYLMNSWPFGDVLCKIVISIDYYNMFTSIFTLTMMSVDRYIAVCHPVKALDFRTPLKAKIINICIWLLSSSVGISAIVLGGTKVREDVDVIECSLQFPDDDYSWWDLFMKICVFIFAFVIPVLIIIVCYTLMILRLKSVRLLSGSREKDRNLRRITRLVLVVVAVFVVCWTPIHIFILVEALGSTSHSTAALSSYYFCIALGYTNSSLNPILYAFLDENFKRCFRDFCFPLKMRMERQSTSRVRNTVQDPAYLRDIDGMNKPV
T2 sequence (P41143 whole entry): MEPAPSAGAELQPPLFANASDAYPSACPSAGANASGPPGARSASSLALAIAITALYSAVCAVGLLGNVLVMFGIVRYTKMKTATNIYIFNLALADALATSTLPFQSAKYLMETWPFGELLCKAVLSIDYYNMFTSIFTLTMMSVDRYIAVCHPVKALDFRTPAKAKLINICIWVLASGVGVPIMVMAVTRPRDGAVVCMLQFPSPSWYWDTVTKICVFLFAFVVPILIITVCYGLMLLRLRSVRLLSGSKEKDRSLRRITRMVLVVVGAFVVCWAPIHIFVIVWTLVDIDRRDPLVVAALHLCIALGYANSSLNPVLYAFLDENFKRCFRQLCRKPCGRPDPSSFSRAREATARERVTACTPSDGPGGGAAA

Q: Which Ki (Mu-type opioid receptor [1]) does the source give for `CC[C@@]12CCN(CC3CC3)C[C@@H]1Oc1ccc(O)cc12` here?
A: 4 nM

Q: And the Ki [2]?
A: 53 nM

Q: What about the Ki [3] of the same molecule?
A: 34 nM

Q: Which Ki (Mu-type opioid receptor [1]) does the source give for `CC[C@@]12CCN(CCc3ccccc3)C[C@@H]1Oc1ccc(O)cc12` here?
A: 0.9 nM

Q: Which Ki [4] does the source give for `CN1CC[C@@]2(Cc3ccccc3)c3cc(O)ccc3O[C@H]2C1` (racemic) here?
A: 64 nM

Q: And the Ki (Mu-type opioid receptor [5])?
A: 60 nM

Q: And the Ki [6]?
A: 2880 nM

Q: With `CN1CC[C@@]2(CCc3ccccc3)c3cc(O)ccc3O[C@H]2C1` (racemic) as the molecule, how does the Ki [4] read?
A: 551 nM

Q: What about the Ki (Mu-type opioid receptor [5]) of the same molecule?
A: 66 nM

Q: What about the Ki [6] of the same molecule?
A: 3540 nM

Q: For `CC[C@@]12CCN(C)C[C@@H]1Oc1ccc(O)cc12` (racemic), which Ki [4] is on record?
A: 212 nM

Q: And the Ki (Mu-type opioid receptor [5])?
A: 19 nM

Q: What about the Ratio Ki (Homo sapiens [7]) of the same molecule?
A: > 263

Q: What about the Ratio Ki (Homo sapiens [8]) of the same molecule?
A: > 23

Q: And the Ki [6]?
A: > 5000 nM

Q: And the Ratio Ki (Homo sapiens [9])?
A: 0.09

Q: With `CCCC[C@@]12CCN(C)C[C@@H]1Oc1ccc(O)cc12` (relative stereo) as the molecule, how does the Ratio Ki (Homo sapiens [7]) read?
A: 20

Q: And the Ratio Ki (Homo sapiens [8])?
A: 9

Q: What about the Ratio Ki (Homo sapiens [9]) of the same molecule?
A: 0.5

Q: Which Ratio Ki (Homo sapiens [7]) does the source give for `CN1CC[C@@]2(C)c3cc(O)ccc3O[C@H]2C1` (relative stereo) here?
A: > 10

Q: And the Ratio Ki (Homo sapiens [8])?
A: > 0.4

Q: And the Ratio Ki (Homo sapiens [9])?
A: 0.04

Q: How did the Ke [10] turn out when `CN1CC[C@@]2(CCCCCc3ccccc3)c3cc(O)ccc3O[C@H]2C1` (relative stereo) was run?
A: > 200 nM

Q: And the Ratio Ki (Homo sapiens [7])?
A: 3

Q: And the Ratio Ki (Homo sapiens [8])?
A: 0.95

Q: What about the Ratio Ki (Homo sapiens [9]) of the same molecule?
A: 0.4

Q: How did the Ratio Ki (Homo sapiens [7]) turn out when `CN1CC[C@@]2(CCc3ccc(F)cc3)c3cc(O)ccc3O[C@H]2C1` (relative stereo) was run?
A: 17

Q: What about the Ratio Ki (Homo sapiens [8]) of the same molecule?
A: 22

Q: What about the Ratio Ki (Homo sapiens [9]) of the same molecule?
A: 1.3

Q: For `CN1CC[C@@]2(CCc3ccccc3F)c3cc(O)ccc3O[C@H]2C1` (relative stereo), which Ke [10] is on record?
A: 29 nM

Q: How did the ED50 [11] turn out when `Oc1ccc2c(c1)[C@]1(CCc3ccccc3)CCN(CC3CC3)C[C@@H]1O2` (relative stereo) was run?
A: inactive

Q: Which Ke [10] does the source give for `Oc1ccc2c(c1)[C@]1(CCc3ccccc3)CCN(CCc3ccc(C(F)(F)F)cc3)C[C@@H]1O2` (relative stereo) here?
A: 827 nM

Q: What about the Emax [12] of the same molecule?
A: 46%

Q: How did the Ke [10] turn out when `Oc1ccc2c(c1)[C@]1(CCc3ccccc3)CCN(CCc3ccc(F)cc3)C[C@@H]1O2` (relative stereo) was run?
A: 213 nM

Q: And the Emax [12]?
A: 29%

Q: `Oc1ccc2c(c1)[C@]1(CCc3ccccc3)CCN(CCc3cccc(C(F)(F)F)c3)C[C@@H]1O2` (relative stereo) was tested. Which Ke [10] did it give?
A: 455 nM

Q: Which Ke [10] does the source give for `Oc1ccc2c(c1)[C@]1(CCc3ccccc3)CCN(CCc3ccccc3)C[C@@H]1O2` (relative stereo) here?
A: 258 nM

Q: And the Emax [12]?
A: 29%

Q: Which results are given for `Oc1ccc2c(c1)[C@]1(CCc3ccccc3)CCN(CCc3ccccc3C(F)(F)F)C[C@@H]1O2` (relative stereo)?
A: Ratio Ki (Homo sapiens [7]): 11; Ratio Ki (Homo sapiens [8]): 14; Ratio Ki (Homo sapiens [9]): 1.3

Q: `Oc1ccc2c(c1)[C@]1(CCc3ccccc3)CCN(CCc3ccccc3F)C[C@@H]1O2` (relative stereo) was tested. Which Ke [10] did it give?
A: 37 nM

Q: What about the ED50 [11] of the same molecule?
A: inactive
